Measurements from paper PMC3113683 (Biochemistry, 2009).
No end group written: not given here. *: point of attachment. Biotin = O=C1N[C@H]2[C@H](CS[C@H]2CCCCC(=O)*)N1

T1: LYP300 (Homo sapiens, UniProt Q9Y2R2)
T1 sequence (Q9Y2R2 1-300): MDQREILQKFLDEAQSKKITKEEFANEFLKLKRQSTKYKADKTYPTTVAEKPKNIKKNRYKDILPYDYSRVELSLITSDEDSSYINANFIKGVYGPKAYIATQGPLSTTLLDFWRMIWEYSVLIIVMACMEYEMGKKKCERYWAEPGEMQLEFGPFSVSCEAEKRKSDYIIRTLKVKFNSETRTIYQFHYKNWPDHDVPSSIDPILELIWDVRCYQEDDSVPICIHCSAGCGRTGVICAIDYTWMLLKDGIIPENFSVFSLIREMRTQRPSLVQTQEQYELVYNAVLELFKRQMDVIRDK


What was measured:
LYP300 = molecular target: T1, LYP300; assay: Phosphatase assay, trans effect of peptides on LYP300; format: biochemical; details: Figure 5A,C; 5 nM LYP300; DiFMUP; Bis-Tris pH 6.0
[1] = Gel filtration chromatography; format: physicochemical; details: Superdex 75 10/300 GL; TNE and phosphatase buffers
LYP [2] = format: biochemical, human; details: Figure 2D; Vmax, 1 nM enzyme, 0.16 mM peptide, triplicate
LYP [3] = format: biochemical, human; details: Figure 2C; Vmax, 1 nM enzyme, 0.4 mM DiFMUP, triplicate
Outline: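 FLAG-tagged full-length LYP and C-terminal truncations (aa 1−300, 1−423, 1−517, 1−600) were expressed in baculovirus-infected Sf9 cells. They were purified on M2-FLAG beads, eluted with FLAG peptide plus DTT into 50 mM Tris-HCl pH 8.0, 0.5 mM EDTA, 1 mM DTT (>80% pure). Activity was measured under Vmax conditions in 50−100 mM Bis-Tris pH 6.0, 1−5 mM DTT. DiFMUP hydrolysis was followed continuously by fluorescence (ex 360, em 460 nm), with background subtracted using no-enzyme triplicates.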

LYP [4] = assay: Phosphatase kinetics of LYP300 and LYP320 from E. coli on pTyr peptide; format: biochemical, human; details: purified from bacterial lysates
LYP [5] = assay: Phosphatase kinetics of LYP300 and LYP320 from E. coli on DiFMUP; format: biochemical, human; details: purified from bacterial lysates
Outline: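 LYP300 and LYP320 (aa 1−300, 1−320) expressed in BL21(DE3) from pET28a. Purified by Ni2+-NTA, His tag cleaved with thrombin, protease removed on benzamidine, dialysed into 50 mM Tris-HCl pH 8.0, 0.5 mM EDTA, 1 mM DTT. 5 nM enzyme was assayed in Bis-Tris pH 6.0/DTT over a DiFMUP concentration range. Fluorescence (ex 360, em 460 nm) was read continuously at initial rate. Triplicates were corrected against no-enzyme blanks and fitted to Michaelis–Menten.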

[6] = system: T cell receptor (TCR) signaling; details: T cells; ref [4]-[8]; cited from earlier work

| Molecule | Phosphatase activity on pTyr peptide (LYP [2]) | Phosphatase activity on DiFMUP (LYP [3]) | further results |
| --- | --- | --- | --- |
| HSGTESQAKHCIPEKNHTLQ [peptide of amino acids 301−320] |  |  | Inhibition of LYP300 phosphatase activity by peptide (LYP300): substantial inhibition of the phosphatase activity |
| biotin-ATAPRIDDEIPPPLPVRTPESFIVVEEAGEFSPNVPKSLS (Biotin-ATAPRIDDEIPPPLPVRTPESFIVVEEAGEFSPNVPKSLS) [peptide of amino acids 604−643, reference compound] |  |  | Inhibition of LYP300 phosphatase activity by peptide (LYP300): did not lead to any significant inhibition of the phosphatase activity |
| LYP300: truncation of LYP immediately C-terminal to the catalytic domain (amino acids 1−300) (protein, left off: HA, N-terminal, kept) MDQREILQKFLDEAQSKKITKEEFANEFLKLKRQSTKYKADKTYPTTVAEKPKNIKKNRYKDILPYDYSRVELSLITSDEDSSYINANFIKGVYGPKAYIATQGPLSTTLLDFWRMIWEYSVLIIVMACMEYEMGKKKCERYWAEPGEMQLEFGPFSVSCEAEKRKSDYIIRTLKVKFNSETRTIYQFHYKNWPDHDVPSSIDPILELIWDVRCYQEDDSVPICIHCSAGCGRTGVICAIDYTWMLLKDGIIPENFSVFSLIREMRTQRPSLVQTQEQYELVYNAVLELFKRQMDVIRDK | greatly increased phosphatase activity | greatly increased phosphatase activity | Oligomeric state by gel filtration [1]: elute as monomers |
| LYP320: LYP truncation, amino acids 1−320 (protein, left off: His6, end not stated, cleaved) MDQREILQKFLDEAQSKKITKEEFANEFLKLKRQSTKYKADKTYPTTVAEKPKNIKKNRYKDILPYDYSRVELSLITSDEDSSYINANFIKGVYGPKAYIATQGPLSTTLLDFWRMIWEYSVLIIVMACMEYEMGKKKCERYWAEPGEMQLEFGPFSVSCEAEKRKSDYIIRTLKVKFNSETRTIYQFHYKNWPDHDVPSSIDPILELIWDVRCYQEDDSVPICIHCSAGCGRTGVICAIDYTWMLLKDGIIPENFSVFSLIREMRTQRPSLVQTQEQYELVYNAVLELFKRQMDVIRDKHSGTESQAKHCIPEKNHTLQ |  |  | Oligomeric state by gel filtration [1]: elute as monomers; Activity relative to LYP300 on pTyr peptide (LYP [4]): consistently less active than LYP300; Activity relative to LYP300 on DiFMUP (LYP [5]): consistently less active than LYP300 |
| LYP423: LYP truncation, amino acids 1−423 (protein, UniProt Q9Y2R2 1-423, looked up, fragment) MDQREILQKFLDEAQSKKITKEEFANEFLKLKRQSTKYKADKTYPTTVAEKPKNIKKNRYKDILPYDYSRVELSLITSDEDSSYINANFIKGVYGPKAYIATQGPLSTTLLDFWRMIWEYSVLIIVMACMEYEMGKKKCERYWAEPGEMQLEFGPFSVSCEAEKRKSDYIIRTLKVKFNSETRTIYQFHYKNWPDHDVPSSIDPILELIWDVRCYQEDDSVPICIHCSAGCGRTGVICAIDYTWMLLKDGIIPENFSVFSLIREMRTQRPSLVQTQEQYELVYNAVLELFKRQMDVIRDKHSGTESQAKHCIPEKNHTLQADSYSPNLPKSTTKAAKMMNQQRTKMEIKESSSFDFRTSEISAKEELVLHPAKSSTSFDFLELNYSFDKNADTTMKWQTKAFPIVGEPLQKHQSLDLGSLLFE | slightly increased activity | slightly increased activity |  |
| LYP/S227: inactive mutant of LYP (protein, UniProt Q9Y2R2 1-807, looked up, variant C227S) Tyrosine-protein phosphatase …: MDQREILQKFLDEAQSKKITKEEFANEFLKLKRQSTKYKADKTYPTTVAEKPKNIKKNRYKDILPYDYSRVELSLITSDEDSSYINANFIKGVYGPKAYIATQGPLSTTLLDFWRMIWEYSVLIIVMACMEYEMGKKKCERYWAEPGEMQLEFGPFSVSCEAEKRKSDYIIRTLKVKFNSETRTIYQFHYKNWPDHDVPSSIDPILELIWDVRCYQEDDSVPICIHSSAGCGRTGVICAIDYTWMLLKDGIIPENFSVFSLIREMRTQRPSLVQTQEQYELVYNAVLELFKRQMDVIRDKHSGTESQAKHCIPEKNHTLQADSYSPNLPKSTTKAAKMMNQQRTKMEIKESSSFDFRTSEISAKEELVLHPAKSSTSFDFLELNYSFDKNADTTMKWQTKAFPIVGEPLQKHQSLDLGSLLFEGCSNSKPVNAAGRYFNSKVPITRTKSTPFELIQQRETKEVDSKENFSYLESQPHDSCFVEMQAQKVMHVSSAELNYSLPYDSKHQIRNASNVKHHDSSALGVYSYIPLVENPYFSSWPPSGTSSKMSLDLPEKQDGTVFPSSLLPTSSTSLFSYYNSHDSLSLNSPTNISSLLNQESAVLATAPRIDDEIPPPLPVRTPESFIVVEEAGEFSPNVPKSLSSAVKVKIGTSLEWGGTSEPKKFDDSVILRPSKSVKLRSPKSELHQDRSSPPPPLPERTLESFFLADEDCMQAQSIETYSTSYPDTMENSTSSKQTLKTPGKSFTRSKSLKILRNMKKSICNSCPPNKPAESVQSNNSSSFLNFGFANRFSKPKGPRNPPPTWNI | did not exhibit any activity | did not exhibit any activity |  |
| LYP300/S227: inactive mutant of LYP300 (protein, UniProt Q9Y2R2 1-300, looked up, fragment C227S) MDQREILQKFLDEAQSKKITKEEFANEFLKLKRQSTKYKADKTYPTTVAEKPKNIKKNRYKDILPYDYSRVELSLITSDEDSSYINANFIKGVYGPKAYIATQGPLSTTLLDFWRMIWEYSVLIIVMACMEYEMGKKKCERYWAEPGEMQLEFGPFSVSCEAEKRKSDYIIRTLKVKFNSETRTIYQFHYKNWPDHDVPSSIDPILELIWDVRCYQEDDSVPICIHSSAGCGRTGVICAIDYTWMLLKDGIIPENFSVFSLIREMRTQRPSLVQTQEQYELVYNAVLELFKRQMDVIRDK | did not exhibit any activity | did not exhibit any activity |  |
| LYP: lymphoid tyrosine phosphatase LYP, encoded by the PTPN22 gene (protein, UniProt Q9Y2R2 1-807, looked up, HA tag) Tyrosine-protein phosphatase …: MDQREILQKFLDEAQSKKITKEEFANEFLKLKRQSTKYKADKTYPTTVAEKPKNIKKNRYKDILPYDYSRVELSLITSDEDSSYINANFIKGVYGPKAYIATQGPLSTTLLDFWRMIWEYSVLIIVMACMEYEMGKKKCERYWAEPGEMQLEFGPFSVSCEAEKRKSDYIIRTLKVKFNSETRTIYQFHYKNWPDHDVPSSIDPILELIWDVRCYQEDDSVPICIHCSAGCGRTGVICAIDYTWMLLKDGIIPENFSVFSLIREMRTQRPSLVQTQEQYELVYNAVLELFKRQMDVIRDKHSGTESQAKHCIPEKNHTLQADSYSPNLPKSTTKAAKMMNQQRTKMEIKESSSFDFRTSEISAKEELVLHPAKSSTSFDFLELNYSFDKNADTTMKWQTKAFPIVGEPLQKHQSLDLGSLLFEGCSNSKPVNAAGRYFNSKVPITRTKSTPFELIQQRETKEVDSKENFSYLESQPHDSCFVEMQAQKVMHVSSAELNYSLPYDSKHQIRNASNVKHHDSSALGVYSYIPLVENPYFSSWPPSGTSSKMSLDLPEKQDGTVFPSSLLPTSSTSLFSYYNSHDSLSLNSPTNISSLLNQESAVLATAPRIDDEIPPPLPVRTPESFIVVEEAGEFSPNVPKSLSSAVKVKIGTSLEWGGTSEPKKFDDSVILRPSKSVKLRSPKSELHQDRSSPPPPLPERTLESFFLADEDCMQAQSIETYSTSYPDTMENSTSSKQTLKTPGKSFTRSKSLKILRNMKKSICNSCPPNKPAESVQSNNSSSFLNFGFANRFSKPKGPRNPPPTWNI |  |  | Inhibition of T cell receptor signaling [6]: potently inhibit T cell receptor (TCR) signaling |
